Measurements collected from several papers.
Protocols differ between the studies behind these lines.
Target: Serine/threonine-protein kinase 33 (STK33, Homo sapiens, UniProt Q9BYT3)

Nc1ccc2ncnc(NCCc3ccc(Oc4ccccc4)cc3)c2c1 — remaining activity (enzyme activity; inhibitor; radiometric; 0.5 µM): 101%
COc1ncccc1-c1cnn2ccc(N3CCN(C(=O)OC(C)C)CC3)nc12 — remaining binding (binding; competition with immobilised ligand; 1 µM): 100%
Cc1nn(C)cc1-c1nc2c(N3CCN(Cc4ccc(Cl)cc4)CC3)c(Cl)cnc2[nH]1 — remaining binding (binding; competition with immobilised ligand; 1 µM): 100%
Cn1cc(-c2cccc(N3CCc4c(sc5c4CC(C)(C)C5)C3=O)c2CO)cc(Nc2ccncn2)c1=O — inhibition (enzyme activity; inhibitor; 1 µM): 2%
CCOC(=O)c1c(C)[nH]c(/C=C2\C(=O)Nc3ccccc32)c1C — remaining activity (enzyme activity; inhibitor; radiometric; 0.5 µM): 83.7%
COc1cc(Nc2ncc(F)c(Nc3ccc4c(n3)NC(=O)C(C)(C)O4)n2)cc(OC)c1OC — inhibition (binding; 10 µM): 85%
Nc1ncc(-c2nc(N3CCOCC3)nc(N3CCOCC3)n2)c(C(F)F)n1 — remaining binding (binding; competition with immobilised ligand; 10 µM): 94%
CC(C)(C)c1nc2c(s1)c1nc(N)ncc1c1ccc(NS(=O)(=O)c3c(F)cccc3F)c(F)c12 — remaining activity (enzyme activity; inhibitor; radiometric; 1 µM): 82%
Cn1cncc1[C@](O)(COc1ccc(C#N)cc1-c1ccc(OC(F)(F)F)cc1)c1ccc(C#N)cc1 — remaining binding (cell-free assay; competition with immobilised ligand; 1 µM): 74%
Cn1cc(-c2cc(F)cc(N3CCn4c(cc5c4CCCC5)C3=O)c2CO)cc(Nc2ccc(N3CCN(C4COC4)CC3)cn2)c1=O — inhibition (enzyme activity; inhibitor; 0.1 µM): -5%
CC(C)(C)c1nc(-c2cccc(NS(=O)(=O)c3c(F)cccc3F)c2F)c(-c2ccnc(N)n2)s1 — remaining activity (enzyme activity; inhibitor; radiometric; 1 µM): 76%
N#CC1(c2ccccn2)CCN(Cc2cc(C(=O)O)c(=O)n3ccccc23)CC1 — remaining binding (cell-free assay; competition with immobilised ligand; 1 µM): 56%
